FGF22 binding – binders of recombinant human FGF22 by thermal shift; Q9HCT0; activity (Tm shift, normalised), % at 9.99 µM; AID 651658; SYPRO orange fluorescence; percent of sucrose octasulfate shift, DMSO zero; 340,000 tested, 1.5% active;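 active = mean Tm shift, scaled 0 neutral to 100 positive control, at about 1.3% or above, every replicate too, limit read from the data; inconclusive = no clear call, values can overlap the other calls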
Target sequence (Q9HCT0 whole entry, looked up): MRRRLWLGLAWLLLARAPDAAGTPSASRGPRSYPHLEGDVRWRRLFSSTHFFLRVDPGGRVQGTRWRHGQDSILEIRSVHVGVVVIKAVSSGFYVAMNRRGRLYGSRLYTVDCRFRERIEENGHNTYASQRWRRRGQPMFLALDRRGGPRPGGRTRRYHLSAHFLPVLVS
PglD inh – inhibitors of Campylobacter jejuni PglD acetyltransferase. 360,000 tested, 0.098% active. purified PglD enzyme, DTNB colorimetric CoA detection. inhibition, % at 12.5 µM; in the data active = inhibition above about 16%, passing the limit was not always enough; inconclusive = no clear call, values can overlap the other calls
C2C12 statin – protects C2C12 myotubes from simvastatin toxicity. rescue of ATP level, % at 7.49 µM. 330,000 tested, 0.78% active. ATP luminescence, 48 h; scaled: DMSO 0, geranylgeraniol control 100;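 active = mean ATP rescue above about 67%, or every replicate alone reaching that limit, limit read from the data, passing the limit was not always enough; inconclusive = no clear call, values can overlap the other calls; inactive = mean under the limit and some replicate under it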;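 also: myotubes were challenged with 10 µM simvastatin during compound exposure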
E-selectin induc – induces E-selectin expression in human endothelial cells; P16581; HUVEC E-selectin immunofluorescence imaging; normalized: neutral wells 0, TNF-alpha wells 100; activation, % at 7.58 µM; 260,000 tested, 0.37% active; AID 686992;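 active = mean E-selectin-positive cell signal at least 10% of the positive control, reached in at least 60% of replicates, without over 20% cell loss; inconclusive = no rule given, readout overlaps actives, possibly toxicity-flagged; inactive = the rest, including those meeting only one limit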
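Material: HUVEC primary endothelial cells; Amount: 3,000 cells per well; Dosing: single concentration; Medium: EGM-2 growth medium on 0.1% gelatin-coated wells; Read-out basis: percent E-selectin-positive cells; Signal: immunofluorescence imaging; Control set: TNF-alpha, DMSO.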
DENV2 CPE – inhibitors of DENV2 cytopathic effect; DENV2-infected cells, cytopathic effect rescue, plate reader; CPE inhibition, % at 9.99 µM; 350,000 tested, 1.7% active; in the data active = CPE inhibition above about 20%, passing the limit was not always enough; inconclusive = no clear call, values can overlap the other calls; tested in BHK-21 cells;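 also: 0% = median of neutral control wells and 100% = median of positive control wells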
Xi reactivation – reactivates the inactive X chromosome in mouse fibroblasts | AID 743238 | 360,000 tested, 0.055% active | activation, % at 7.58 µM | XiGFP mouse fibroblasts, % GFP-positive cells imaging, 3 d; cells co-treated with 5-aza-dC sensitizer; scaled so ellipticine positive control = 100%;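 active = mean normalized replicate activation at least 10% and every replicate at or above 10%; inconclusive = only one of the two criteria met; inactive = mean below 10% and not all replicates reach 10%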;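 also: 0% = median of on-plate neutral control wells and 100% = ellipticine 6 µM median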
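Material: XiGFP fibroblasts, SV40-immortalized; Buffer or medium: DMEM containing 5-aza-dC; Compound dosing: single point; Times: 3 days compound exposure.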
* = called active by the depositor; ? = inconclusive; · = no result given. Sampled rows, rich in hits. Any-hit rate of the full collection: about 3.3%.

SMILES	FGF22 binding	PglD inh	C2C12 statin	E-selectin induc	DENV2 CPE	Xi reactivation
Cc1ccc(S(=O)(=O)NCC[C@H]2CC[C@@H](NC(=O)Nc3cccc(F)c3)[C@H](CO)O2)cc1	-0.4	1.7	-5.4	-0.3	-1.4	-0.5
CO[C@H]1CN(C)C(=O)c2cc(NC(=O)CC(F)(F)F)ccc2OC[C@@H](C)N(C(=O)C2CCCCC2)C[C@@H]1C	0.0	·	·	0.2	-0.8	-0.6
CO[C@H]1CN(C)C(=O)c2cc(NC(=O)c3cccc(F)c3)ccc2OC[C@H](C)NC[C@H]1C	0.8	0.5	21.7	0.1	4.6	-0.1
CC(C)NC(=O)N(C)C[C@@H]1Oc2ccc(NC(=O)Cn3cnnn3)cc2CC(=O)N([C@@H](C)CO)C[C@H]1C	-0.1	1.5	-6.6	66.3*	-10.5	0.1
c1ccc(Cn2c[n+](Cc3ccccc3)cn2)cc1	0.0	·	2.1	42.8*	4.2	0.1
CC1CCCC(C)N1C(=O)C1CC(c2ccc(F)cc2)=NO1 (configuration not stated)	·	-3.0	92.4*	·	·	·
CNC(=S)Nc1ccc(-c2nc3ccc(C)cc3s2)cc1	21.5*	-3.4	-1.0	3.3	-3.9	-0.1
COC(=O)[C@]12CCCCC=C1N(CCC1=CCCCC1)C(=O)[C@H](CC(=O)NCc1cccc(C(F)(F)F)c1)C2	-0.3	·	·	0.0	50.6*	0.2
CC[N+]1=C(C)C(C)(C)c2cc(C)ccc21	42.4	0.1	-16.0	169.1*	1.4	73.3*
Cc1c(C(=O)OCC(C)(C)CN(C)C)oc2ccccc12	·	2.5	95.5*	·	·	·
CNC(=O)c1c(NC(=O)c2ccc(S(=O)(=O)N(C)c3ccccc3)cc2)sc2c1CCN(C(C)C)C2	0.0	·	·	-0.1	96.1*	1.6
CS(=O)(=O)N1CCN(c2ccc(NC(=S)NC(=O)c3ccc4c(c3)OCO4)cc2)CC1	43.5*	·	-4.4	0.3	-0.9	0.0
O=C(O)COn1c(-c2ccccc2)nc2ccc([N+](=O)[O-])cc21	0.2	1.6	104.8*	·	-7.9	0.0
CCC/C(=C1/c2ccccc2C(=O)N1c1ccccc1)c1ccc2c(c1)OCO2	0.1	1.0	20.9	·	11.1	0.1
CC(C)NC(=O)N(C)C[C@@H]1Oc2ccc(NC(=O)C3CC3)cc2CC(=O)N([C@@H](C)CO)C[C@@H]1C	0.1	-1.8	31.4	·	17.4	-0.1
COc1ccccc1-n1cnc2cc(NCc3ccccc3O)ccc21	0.1	-1.2	2.4	0.6	-1.6	1.1
COc1ccc(-c2noc(CN3CCC(Cc4ccccc4)CC3)n2)cc1	0.2	·	·	·	·	·
O=C(c1ccc(S(=O)(=O)Nc2ccc(F)cc2)cc1)N1CCN(c2ccccn2)CC1	42.9*	·	·	·	-8.3	-0.2
O=C(/C=C/c1ccc(S(=O)(=O)N2CCOCC2)cc1)Nc1cc(F)ccc1F	-0.1	·	·	-0.2	-5.4	0.0
CCCCCCCCN1C(=O)[C@H](CC(=O)NCCCCc2ccccc2)C[C@@]2(C(=O)OC)CC(C)(C)CC=C12	0.0	·	·	1.1	35.0*	0.2
CCNC(=O)CC1C(=O)N(C)C(=S)N1NC(=O)c1ccc(Cl)cc1 (configuration not stated)	·	-12.4	1.8	·	·	·
C[C@@H]1CC(=O)N[C@@H](c2ccccc2)C/C=C\C[C@H](c2ccc3c(c2)OCO3)NC1=O	·	·	·	·	·	0.2
C[C@@H]1CN([C@@H](C)CO)C(=O)c2cc(NC(=O)Cc3ccccc3)ccc2O[C@H]1CN(C)S(=O)(=O)c1cccs1	0.4	-1.6	12.7	10.1	13.1	-0.1
COc1cccc(N2CCN(C(=O)c3cccc(NC4=NC5CS(=O)(=O)CC5S4)c3)CC2)c1 (configuration not stated)	-0.2	2.6	2.8	-0.2	34.8*	0.2
CN(C)c1ccc(CC(=O)N2CCCC(c3cc(C(=O)Nc4ccc(F)c(Cl)c4)no3)C2)cc1 (configuration not stated)	-0.1	-2.3	7.2	0.2	33.0*	-0.1
SMILES	FGF22 binding	PglD inh	C2C12 statin	E-selectin induc	DENV2 CPE	Xi reactivation
C[C@H]1CN([C@@H](C)CO)C(=O)c2cccc(NS(=O)(=O)c3ccc(F)cc3)c2O[C@@H]1CN(C)C(=O)Nc1cccc2ccccc12	0.2	·	·	0.0	11.2	0.0
CN(C)CCNC(C(=O)Nc1cc(Cl)cc(Cl)c1)c1ccccc1 (configuration not stated)	43.1*	·	·	·	-3.4	0.0
Cc1cc2cc(CNC(=O)Cc3ccc([N+](=O)[O-])cc3)ccc2n1C	43.5*	·	·	·	3.0	0.0
C[C@H](CO)N1C[C@H](C)[C@@H](CN(C)C(=O)C2CCC2)Oc2ncc(C#CC(C)(C)O)cc2C1=O	-0.1	2.3	3.1	1.0	23.0*	-0.9
C/C=C/c1ccc([C@H]2[C@@H](CO)N[C@@H]2CNC(=O)C2CCC2)cc1	·	·	·	0.3	34.1*	0.3
Clc1ccc(-c2cnc3ccccc3n2)cc1	·	·	·	·	·	0.1
CCC(=O)Nc1ccc(NC(=O)c2oc3ccccc3c2C)cc1	-0.1	0.2	19.7	·	40.0*	0.2
Cc1ccc(C(=O)N(Cc2nnc(-c3ccc(Cl)cc3)o2)C2CC2)o1	0.0	-5.7	-2.1	59.2*	-6.3	0.0
N#C/C(=C\c1ccc([N+](=O)[O-])o1)c1nc2ccccc2[nH]1	-0.1	·	·	·	0.7	62.3*

High-throughput results (PubChem BioAssay)
